Laboratory results reported in ChEMBL document CHEMBL2380276, “Synthesis and antiproliferative evaluation of piperazine-1-carbothiohydrazide derivatives of indolin-2-one” (Bioorg Med Chem Lett, 2013).

How the values were obtained:
Assay type in all cases: functional, cell-based
HCT-116 = assay: Cytotoxicity against human HCT116 cells assessed as growth inhibition after 72 hrs by MTT assay; details: HCT-116, 72 h
Outline: (§1)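 MTT proliferation assay; cells exposed 72 h, first screened at 100 μM with ≥50% inhibition versus vehicle-treated cells counted active; active compounds then tested at various concentrations to derive IC50 (concentration giving 50% proliferation inhibition). Sunitinib positive control. Means ± SD of three separate experiments.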

A549 = assay: Cytotoxicity against human A549 cells assessed as growth inhibition after 72 hrs by MTT assay; details: A549, 72 h; outline: as §1
MCF7 = assay: Cytotoxicity against human MCF7 cells assessed as growth inhibition after 72 hrs by MTT assay; details: MCF7, 72 h; outline: as §1

Compound	IC50 (HCT-116) [µM]	IC50 (A549) [µM]	IC50 (MCF7) [µM]
Cc1ccc(NC(=S)N/N=C2\C(=O)Nc3ccc(Cl)cc32)c(C)c1	> 100	> 100	> 100
O=C1Nc2ccc(Br)cc2/C1=N/NC(=S)N1CCN(c2ccccc2)CC1	10.4	12.2	20.5
Cc1ccc(N2CCN(C(=S)N/N=C3\C(=O)Nc4ccc(Cl)cc43)CC2)cc1	6.39	10.1	17.1
CCN(CC)CCNC(=O)c1c(C)[nH]c(/C=C2\C(=O)Nc3ccc(F)cc32)c1C [SUNITINIB]	4.71	2.44	6.29
O=C1Nc2cccc(Cl)c2/C1=N/NC(=S)N1CCN(c2ccccc2)CC1	42.1	55.9	52.1
Cc1ccc(N2CCN(C(=S)N/N=C3\C(=O)Nc4ccc(Cl)cc43)CC2)c(C)c1	7.18	3.59	10.8
O=C1Nc2ccc(Cl)cc2/C1=N/NC(=S)N1CCN(c2ccc(Cl)c(Cl)c2)CC1	5.82	7.95	10.8
O=C1Nc2cc(Br)ccc2/C1=N/NC(=S)N1CCN(c2ccccc2)CC1	14.5	15.8	19.7
O=C1Nc2ccc(Cl)cc2/C1=N/NC(=S)N1CCN(c2ccc([N+](=O)[O-])cc2)CC1	12	11.8	20.9
COc1ccc(N2CCN(C(=S)N/N=C3\C(=O)Nc4ccc(Cl)cc43)CC2)cc1	7.74	7.68	13.8
Cc1ccccc1N1CCN(C(=S)N/N=C2\C(=O)Nc3ccc(Cl)cc32)CC1	4.91	6.52	10.9
COc1ccc2c(c1)/C(=N/NC(=S)N1CCN(c3ccccc3)CC1)C(=O)N2	9.53	7.52	14.4
O=C1Nc2c(Br)cc(Br)cc2/C1=N/NC(=S)N1CCN(c2ccccc2)CC1	6.32	6.11	11.6
O=C1Nc2ccc(Cl)cc2/C1=N/NC(=S)N1CCN(c2ccccc2[N+](=O)[O-])CC1	4.57	5.58	7.49
O=C1Nc2ccccc2/C1=N/NC(=S)Nc1ccccc1	> 100	> 100	> 100
O=C1Nc2ccc(Cl)cc2/C1=N/NC(=S)N1CCN(c2ccccc2F)CC1	8.29	10.5	15.2
O=C1Nc2ccc([N+](=O)[O-])cc2/C1=N/NC(=S)N1CCN(c2ccccc2)CC1	15.1	17.9	23.3
Cc1ccc2c(c1)/C(=N/NC(=S)N1CCN(c3ccccc3)CC1)C(=O)N2	9.48	9.88	14.9
O=C1Nc2cc(Cl)ccc2/C1=N/NC(=S)N1CCN(c2ccccc2)CC1	17.9	27.7	23
O=C1Nc2ccc(Cl)cc2/C1=N/NC(=S)N1CCN(c2ccccc2)CC1	3.49	7.34	10.4
O=C1Nc2ccc(Cl)cc2/C1=N/NC(=S)N1CCN(c2ccc(F)cc2)CC1	6.35	8.9	12.3
O=C1Nc2ccc(Cl)cc2/C1=N/NC(=S)N1CCN(c2ccc(F)cc2F)CC1	5.89	11.4	20.1
O=C1Nc2ccc(Cl)cc2/C1=N/NC(=S)Nc1ccccc1	30.8	33.1	35
O=C1Nc2ccc(Cl)cc2/C1=N/NC(=S)N1CCN(c2ccccc2Cl)CC1	4.91	7.92	11.7
O=C1Nc2ccc(Cl)cc2/C1=N/NC(=S)N1CCN(c2ccc(Cl)cc2)CC1	5.39	8.18	13.1
O=C1Nc2cccc(Br)c2/C1=N/NC(=S)N1CCN(c2ccccc2)CC1	33.6	54	40.7
O=C1Nc2ccccc2/C1=N/NC(=S)N1CCN(c2ccccc2)CC1	11.1	18.6	24.9
O=C1Nc2ccc(F)cc2/C1=N/NC(=S)N1CCN(c2ccccc2)CC1	12.3	20.7	24.3
